Screening results: PubChem BioAssay, several laboratories
Shown are actives, neighbours in structure and some others; about 4.1% of the full set was active somewhere.
KCNK9 block = KCNK9 potassium channel inhibitors, primary screen, HEK293 cells, thallium flux. 310,000 tested, 1.2% active. B-score at 10 µM. FluxOR thallium flux fluorescence; hits give low values;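 active means ratio B-score over 3 SD below the library mean, with starting fluorescence within 5 SD of its mean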;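 further: negative B-score means less thallium flux so channel inhibition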
KCNK3 inh = human KCNK3 channel inhibitors, primary screen, CHO cells, FluxOR thallium flux, B-score; Potassium channel subfamily K member 3 (Homo sapiens), O14649; FluxOR fluorescence; hits give low values; B-score at 10 µM; 340,000 tested, 0.84% active; AID 602410, 2012;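 active means B-score under library mean minus 4 SD, starting fluorescence ratio at most library mean plus 5 SD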;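 further: more negative B-score means stronger inhibition of thallium flux through KCNK3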
KCNQ1 pot = potentiators or activators of KCNQ1 channel, primary screen, cell-based, thallium flux, high-throughput | Potassium voltage-gated channel subfamily KQT member 1 (Homo sapiens), P51787 | CHO-K1 KCNQ1, thallium flux FluxOR fluorescence; hits give high values | B-score at 10 µM | 310,000 tested, 0.35% active;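 active means fluorescence ratio B-score, a plate-corrected score, at least three library SD, with initial intensity B-score within 5 SD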
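System: Stable KCNQ1 CHO-K1 line | Incubation: 90 min dye loading and 20 min compound exposure, both at room temperature | Measure: Ratio B score | Medium: Assay buffer for compound exposure, DMSO matched across wells | Compound dosing: Single-concentration screen | Probe or stimulus: K+/Tl+ depolarizing stimulus | Measured by: Kinetic FluxOR fluorescence, 10 s baseline plus 110 s post-stimulus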
Cl transport mod = KCC2 cotransporter modulators, thallium flux, primary screen, cell-based, HEK293 KCC2, FluoZin-2 fluorescence, MLSMR; KCC2 cells, thallium flux FluoZin-2 fluorescence; 190,000 tested, 2.2% active; B-score of Tl+ flux slope (higher = more flux/activation; lower = inhibition) at 10 µM; Solute carrier family 12 member 5 (Homo sapiens), Q9H2X9;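 active means thallium flux slope and its plate-corrected score both differing from the plate sample mean at a set confidence after two filtering rounds, in either direction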;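 further: slope of fluorescence scaled to starting intensity during 10 to 20 s after thallium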
Target sequence (Q9H2X9 whole entry, looked up): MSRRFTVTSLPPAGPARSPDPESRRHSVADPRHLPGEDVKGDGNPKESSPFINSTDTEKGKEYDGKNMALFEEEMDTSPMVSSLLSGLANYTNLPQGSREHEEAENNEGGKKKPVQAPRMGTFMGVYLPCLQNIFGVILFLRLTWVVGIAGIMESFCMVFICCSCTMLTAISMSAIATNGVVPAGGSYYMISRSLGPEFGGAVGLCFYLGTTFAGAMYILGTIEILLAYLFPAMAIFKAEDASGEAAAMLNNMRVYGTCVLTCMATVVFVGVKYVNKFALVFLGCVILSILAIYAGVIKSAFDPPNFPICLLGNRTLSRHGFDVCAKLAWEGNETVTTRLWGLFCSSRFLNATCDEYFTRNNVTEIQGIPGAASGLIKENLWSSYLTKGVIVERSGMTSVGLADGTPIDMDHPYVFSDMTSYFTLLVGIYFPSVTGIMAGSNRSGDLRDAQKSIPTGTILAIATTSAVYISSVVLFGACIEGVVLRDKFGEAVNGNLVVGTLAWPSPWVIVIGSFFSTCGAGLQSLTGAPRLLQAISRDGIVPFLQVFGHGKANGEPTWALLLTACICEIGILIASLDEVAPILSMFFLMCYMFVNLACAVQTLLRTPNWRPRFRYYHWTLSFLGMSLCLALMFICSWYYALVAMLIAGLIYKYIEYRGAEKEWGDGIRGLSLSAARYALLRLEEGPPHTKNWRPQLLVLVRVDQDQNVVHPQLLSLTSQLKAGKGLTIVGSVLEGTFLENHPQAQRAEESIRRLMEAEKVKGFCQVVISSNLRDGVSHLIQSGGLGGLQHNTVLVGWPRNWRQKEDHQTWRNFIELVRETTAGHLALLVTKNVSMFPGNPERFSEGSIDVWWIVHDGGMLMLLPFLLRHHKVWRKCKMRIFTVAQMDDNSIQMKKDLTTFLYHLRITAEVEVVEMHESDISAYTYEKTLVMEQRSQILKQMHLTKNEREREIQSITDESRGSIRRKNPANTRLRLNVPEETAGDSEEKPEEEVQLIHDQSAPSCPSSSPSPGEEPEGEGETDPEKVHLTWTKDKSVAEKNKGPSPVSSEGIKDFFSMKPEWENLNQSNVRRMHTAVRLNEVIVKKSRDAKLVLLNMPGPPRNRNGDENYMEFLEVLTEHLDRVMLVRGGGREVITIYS
hERG protect = hERG rescue from dofetilide block, primary screen, cell-based, CHO-hERG, FluxOR thallium flux, dofetilide IC70. Voltage-gated inwardly rectifying potassium channel KCNH2 (Homo sapiens), Q12809. dofetilide IC70 present. activation (rescue from dofetilide block), less the hit threshold, % at 10 µM. 310,000 tested, 0.51% active;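 active means activation above the mean of controls blocked by dofetilide plus 5 SD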;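 further: thallium influx through hERG after potassium depolarization seen as dye fluorescence rise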
KCNQ1 block = inhibitors of human KCNQ1 channel, primary screen, cell-based, thallium flux, high-throughput | CHO-K1 KCNQ1, FluxOR thallium flux fluorescence; hits give high values | Potassium voltage-gated channel subfamily KQT member 1 (Homo sapiens), P51787 | 310,000 tested, 1.3% active | B-score at 10 µM;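 active means compounds whose thallium flux B-score, printed positive for inhibition, exceeds three library SD while starting fluorescence stays within three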;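 further: channel opened by potassium depolarization with thallium stimulus after 20 min compound exposure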
Of the large screens only hits and unclear results are named; the others gave an inactive call.

COc1ccc([C@H]2/C=C\CN(S(=O)(=O)c3ccc(C)cc3)[C@@H](C)C(=O)N2Cc2ccc(F)cc2)cc1	none (no result: Cl transport mod)
COc1ccc(N(C)C(=O)c2ccc3nc(-c4ccccc4)c(-c4ccccc4)nc3c2)cc1	KCNK9 block -7.4, KCNQ1 block 9
COc1ccc(CNC(=O)CN2CCC(NC(=O)c3ccc(OC)cc3)CC2)cc1	none (no result: Cl transport mod)
O=C(CCSc1nc(-c2ccco2)cc(C(F)(F)F)n1)NCCc1ccccc1	Cl transport mod -3.1
COC(=O)CNC(c1ccccc1)c1cc(Br)ccc1NS(=O)(=O)c1ccc(C)cc1 (stereo not given)	KCNK9 block -7.43
Cc1onc(-c2ccccc2)c1C(=O)Nc1nc(-c2ccccc2)cs1	KCNQ1 block 6
O=C(Nc1ccc(C(F)(F)F)cc1)N1CCN(c2ccnc3cc(Cl)ccc23)CC1	KCNQ1 block 6
CC(C)(C)OC(=O)C[C@@H]1C/C=C\C[C@@H](CC(=O)N(CCO)Cc2ccccc2)C(=O)N[C@H](C(C)(C)C)COC1=O	none (no result: KCNK9 block, KCNQ1 pot, Cl transport mod, hERG protect, KCNQ1 block)
COc1ccc([N+](=O)[O-])cc1NC(=S)NC(C)=O	none
CCC(C)Sc1ccc([C@@H]2[C@H]3C(=O)N(CC)C(=O)[C@H]3[C@]3(C(=O)OC)CCCCN23)cc1 (stereo not given in full)	none (no result: KCNK9 block, KCNQ1 pot, Cl transport mod, hERG protect, KCNQ1 block)
Cc1sc2nc(C3CC3)nc(SCC(=O)N3CC(=O)Nc4ccccc43)c2c1C	Cl transport mod 12
CC(C)C(=O)N1CCN(c2ccccc2NC(=S)NC(=O)c2ccco2)CC1	none (no result: Cl transport mod)
CC(C)(C)n1nnnc1C(c1cccnc1)N1CCN(C2CCCCC2)CC1 (stereo not given)	none
N#C/C(=C/c1ccc(Sc2nc3ccccc3[nH]2)o1)c1ccccc1F	KCNQ1 block 17 (no result: Cl transport mod)
Cc1ccc(-c2cc(C(=O)N/N=C/C(Br)=C/c3ccccc3)n[nH]2)o1	KCNK9 block -7.05
CCOC(=O)CCN(c1ccccc1)S(=O)(=O)c1ccc(-c2ccc(=O)[nH]n2)s1	none (no result: Cl transport mod)
CCOC(=O)C1=C(O)c2ccccc2C(=O)/C1=C\c1ccc(C)cc1	Cl transport mod 3.33 (no result: KCNK9 block, KCNQ1 pot, hERG protect, KCNQ1 block)
Oc1ccc(N=Nc2nc(-c3ccccc3)c(-c3ccccc3)[nH]2)cc1	KCNK9 block -7.4
Cc1ccc(S(=O)(=O)N(CC(=O)O)Cc2ccco2)cc1	none
CC1(c2ccc(OC(F)F)cc2)NC(=O)N(CC(=O)N2c3ccccc3NC(=O)C2(C)C)C1=O (stereo not given)	none (no result: KCNK9 block, KCNQ1 pot, Cl transport mod, hERG protect, KCNQ1 block)
COc1ccc(NC(=O)c2ccc3c(SCC(=O)O)c4c(nc3c2)CCCC4)cc1Cl	hERG protect 7.8 (no result: KCNK3 inh)
N#CCc1ccccc1C(=O)OCC(=O)N(Cc1ccccc1)Cc1ccccc1	KCNK3 inh -9.4 (no result: KCNK9 block, KCNQ1 pot, Cl transport mod, hERG protect, KCNQ1 block)
O=C(O)C1=CC2C=C(Cl)C=CC2OC1=O (stereo not given)	none (no result: KCNK9 block, KCNQ1 pot, Cl transport mod, hERG protect, KCNQ1 block)
Cn1c(-c2c(N)n(-c3ccccc3)c3nc4ccccc4nc23)nc2ccccc21	none
O=C(CN1C(=O)c2ccccc2S1(=O)=O)Nc1ncc(Cl)cc1Cl	none (no result: KCNK9 block, KCNQ1 pot, Cl transport mod, hERG protect, KCNQ1 block)
Cc1ccc(NC(=O)CNc2ccccc2N2CCCC2=O)cc1S(=O)(=O)N1CCOCC1	none (no result: KCNK9 block, KCNQ1 pot, Cl transport mod, hERG protect, KCNQ1 block)
CCCCC1(COC(=O)CCC(=O)O)C(=O)N(c2ccccc2)N(c2ccccc2)C1=O	none (no result: KCNK9 block, KCNQ1 pot, Cl transport mod, hERG protect, KCNQ1 block)
CCn1c(N)cc(=O)[nH]c1=S	none (no result: KCNK9 block, KCNQ1 pot, Cl transport mod, hERG protect, KCNQ1 block)
O=C(Nc1nc(-c2cc(F)ccc2F)cs1)c1ccccn1	Cl transport mod 7.4
Cc1noc(NS(=O)(=O)c2ccc(NC(=O)C(Cl)(Cl)Cl)cc2)c1C	none (no result: Cl transport mod)
O=P(CCCCCCCCCP(=O)(c1ccccc1)c1ccccc1)(c1ccccc1)c1ccccc1	KCNK9 block -7.2, Cl transport mod -3
O=C(N/N=C/c1ccc(Sc2ccccn2)o1)c1cc2ccccc2cc1O	KCNQ1 pot 18 (no result: Cl transport mod)
O=C(Nc1ccccc1)OCCCCCOC(=O)Nc1ccccc1	hERG protect 7.7 (no result: Cl transport mod)
O=C1/C(=C/c2ccc([N+](=O)[O-])cc2)Oc2cc(O)ccc21	KCNQ1 block 6 (no result: Cl transport mod)
